Measured values as given in ChEMBL document CHEMBL1150348, “Design and synthesis of FAJANU: a de novo C(2) symmetric cyclopeptide family” (2008).
Where a SMILES comes first, the peptide text is derived from it. Bridges are numbered along the chain shown (N, C = ends). Roman numbers before positions name the chains, in order. [ ]: non-standard residue; d: D form. The star is where a group is joined. Quinoxaline2carbonyl = O=C(c1cnc2ccccc2n1)*; Quinaldoyl(3-OH) = O=C(c1nc2ccccc2cc1O)*; Quinaldoyl = O=C(c1ccc2ccccc2n1)*; NMeF = CN[C@@H](Cc1ccccc1)C(=O)O; NMeL = CN[C@@H](CC(C)C)C(=O)O; X1 = O=C(c1cc(=O)c2ccccc2o1)*; NMeA = CN[C@@H](C)C(=O)O; Orn = NCCC[C@H](N)C(=O)O; Dap = NC[C@H](N)C(=O)O; Sar = CNCC(=O)O

What was measured:
Assay type in all cases: functional
MDA-MB-231 = assay: Cytotoxicity against human MDA-MB-231 cells after 72 hrs by SRB assay; settings: MDA-MB-231, 72 h
Method in brief: (§1)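 SRB colorimetric growth assay: cells seeded at 5 × 10^3 cells/well in RPMI, grown drug-free 18 h to attach, then samples added (dissolved in DMSO–H2O 3:7) for 72 h exposure. Fixed with cold 50% TCA 60 min at 4 °C, stained with 0.4% SRB in 1% acetic acid 10 min at room temperature, washed, bound dye solubilized in Tris, absorbance read at 490 nm; GI50 derived.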

A549 = assay: Cytotoxicity against human A549 cells after 72 hrs by SRB assay; settings: A549, 72 h; method in brief: as §1
HT-29 = assay: Cytotoxicity against human HT29 cells after 72 hrs by SRB assay; settings: HT-29, 72 h; method in brief: as §1

| Structure (SMILES) | GI50 (MDA-MB-231) [nM] | GI50 (A549) [nM] | GI50 (HT-29) [nM] |
| --- | --- | --- | --- |
| CC(C)C[C@@H](C(=O)N[C@H]1CNC(=O)[C@H](Cc2ccccc2)N(C)C(=O)[C@H](CC(C)C)N(C)C(=O)[C@@H](NC(=O)[C@H](CC(C)C)N(C)C)CNC(=O)[C@H](Cc2ccccc2)N(C)C(=O)[C@H](CC(C)C)N(C)C1=O)N(C)C | 710 | 2860 | 650 |
| CC(C)C[C@@H](C(=O)N[C@H]1COC(=O)[C@H](Cc2ccccc2)N(C)C(=O)[C@H](CC(C)C)N(C)C(=O)[C@@H](NC(=O)[C@H](CC(C)C)N(C)C)COC(=O)[C@H](Cc2ccccc2)N(C)C(=O)[C@H](CC(C)C)N(C)C1=O)N(C)C | 1230 | 2900 | 640 |
| CC(C)C[C@H]1C(=O)NCCCC[C@H](NC(=O)c2ccc3ccccc3n2)C(=O)N(C)[C@@H](CC(C)C)C(=O)N(C)CC(=O)N(C)[C@@H](CC(C)C)C(=O)NCCCC[C@H](NC(=O)c2ccc3ccccc3n2)C(=O)N(C)[C@@H](CC(C)C)C(=O)N(C)CC(=O)N1C (I: Quinaldoyl-K[NMeL][Sar][NMeL] / II: Quinaldoyl-K[NMeL][Sar][NMeL]; amide I:1-II:C, I:C-II:1) | – | 3940 | – |
| CC(C)C[C@H]1C(=O)NC[C@H](NC(=O)c2ccc3ccccc3n2)C(=O)N(C)[C@@H](CC(C)C)C(=O)NCC(=O)N(C)[C@@H](CC(C)C)C(=O)NC[C@H](NC(=O)c2ccc3ccccc3n2)C(=O)N(C)[C@@H](CC(C)C)C(=O)NCC(=O)N1C (I: Quinaldoyl-[Dap][NMeL]G[NMeL] / II: Quinaldoyl-[Dap][NMeL]G[NMeL]; amide I:1-II:C, I:C-II:1) | 550 | 1180 | 620 |
| CC(C)C[C@H]1C(=O)N(C)CC(=O)N(C)[C@@H](C)C(=O)NC[C@H](NC(=O)c2ccc3ccccc3n2)C(=O)N(C)[C@@H](CC(C)C)C(=O)N(C)CC(=O)N(C)[C@@H](C)C(=O)NC[C@H](NC(=O)c2ccc3ccccc3n2)C(=O)N1C (I: Quinaldoyl-[Dap][NMeL][Sar][NMeA] / II: Quinaldoyl-[Dap][NMeL][Sar][NMeA]; amide I:1-II:C, I:C-II:1) | 5340 | – | 3530 |
| CC(C)C[C@H]1C(=O)N(C)CC(=O)N(C)[C@@H](Cc2ccccc2)C(=O)NC[C@H](NC(=O)c2ccc3ccccc3n2)C(=O)N(C)[C@@H](CC(C)C)C(=O)N(C)CC(=O)N(C)[C@@H](Cc2ccccc2)C(=O)NC[C@H](NC(=O)c2ccc3ccccc3n2)C(=O)N1C (I: Quinaldoyl-[Dap][NMeL][Sar][NMeF] / II: Quinaldoyl-[Dap][NMeL][Sar][NMeF]; amide I:1-II:C, I:C-II:1) | – | 4160 | 4080 |
| CC(C)C[C@H]1C(=O)NC[C@H](NC(=O)c2ccc3ccccc3n2)C(=O)N(C)[C@@H](CC(C)C)C(=O)N(C)CC(=O)N(C)[C@@H](CC(C)C)C(=O)OC[C@H](NC(=O)c2ccc3ccccc3n2)C(=O)N(C)[C@@H](CC(C)C)C(=O)N(C)CC(=O)N1C (I: Quinaldoyl-[Dap][NMeL][Sar][NMeL] / II: Quinaldoyl-S[NMeL][Sar][NMeL]; amide I:1-II:C; ester I:C-II:1) | 1160 | 2760 | 1230 |
| CC(C)C[C@H]1C(=O)NC[C@H](NC(=O)c2ccc3ccccc3n2)C(=O)N(C)[C@@H](CC(C)C)C(=O)N(C)CC(=O)N(C)[C@@H](CC(C)C)C(=O)NC[C@H](NC(=O)c2ccc3ccccc3n2)C(=O)N(C)[C@@H](CC(C)C)C(=O)N(C)CC(=O)N1C (I: Quinaldoyl-[Dap][NMeL][Sar][NMeL] / II: Quinaldoyl-[Dap][NMeL][Sar][NMeL]; amide I:1-II:C, I:C-II:1) | 640 | 570 | 500 |
| CC(C)C[C@H]1C(=O)NCCC[C@H](NC(=O)c2ccc3ccccc3n2)C(=O)N(C)[C@@H](CC(C)C)C(=O)N(C)CC(=O)N(C)[C@@H](CC(C)C)C(=O)NCCC[C@H](NC(=O)c2ccc3ccccc3n2)C(=O)N(C)[C@@H](CC(C)C)C(=O)N(C)CC(=O)N1C (I: Quinaldoyl-[Orn][NMeL][Sar][NMeL] / II: Quinaldoyl-[Orn][NMeL][Sar][NMeL]; amide I:1-II:C, I:C-II:1) | 5800 | 2940 | 2440 |
| CC(C)C[C@H]1C(=O)NC[C@H](NC(=O)c2cnc3ccccc3n2)C(=O)N(C)[C@@H](CC(C)C)C(=O)N(C)CC(=O)N(C)[C@@H](CC(C)C)C(=O)NC[C@H](NC(=O)c2cnc3ccccc3n2)C(=O)N(C)[C@@H](CC(C)C)C(=O)N(C)CC(=O)N1C (I: Quinoxaline2carbonyl-[Dap][NMeL][Sar][NMeL] / II: Quinoxaline2carbonyl-[Dap][NMeL][Sar][NMeL]; amide I:1-II:C, I:C-II:1) | 1670 | 1410 | 1230 |
| CC(C)C[C@H]1C(=O)NC[C@H](NC(=O)c2cc(=O)c3ccccc3o2)C(=O)N(C)[C@@H](CC(C)C)C(=O)N(C)CC(=O)N(C)[C@@H](CC(C)C)C(=O)NC[C@H](NC(=O)c2cc(=O)c3ccccc3o2)C(=O)N(C)[C@@H](CC(C)C)C(=O)N(C)CC(=O)N1C (I: X1-[Dap][NMeL][Sar][NMeL] / II: X1-[Dap][NMeL][Sar][NMeL]; amide I:1-II:C, I:C-II:1) | 2310 | – | 2910 |
| CC(C)C[C@H]1C(=O)NC[C@H](NC(=O)c2nc3ccccc3cc2O)C(=O)N(C)[C@@H](CC(C)C)C(=O)N(C)CC(=O)N(C)[C@@H](CC(C)C)C(=O)NC[C@H](NC(=O)c2nc3ccccc3cc2O)C(=O)N(C)[C@@H](CC(C)C)C(=O)N(C)CC(=O)N1C (I: {Quinaldoyl(3-OH)}-[Dap][NMeL][Sar][NMeL] / II: {Quinaldoyl(3-OH)}-[Dap][NMeL][Sar][NMeL]; amide I:1-II:C, I:C-II:1) | – | 2400 | 3430 |
